Measured values gathered from unrelated publications.
Lines come from different studies, so protocols differ.
CTSL: Procathepsin L (CTSL, Homo sapiens, UniProt P07711)
MAP4K5: Mitogen-activated protein kinase kinase kinase kinase 5 (MAP4K5, Homo sapiens, UniProt Q9Y4K4)
XDH: Xanthine dehydrogenase/oxidase (XDH, Bos taurus, UniProt P80457)

The inhibition of O=C(Oc1cncc(Cl)c1)c1cc2cc(Cl)ccc2[nH]1 is reported as 3% (CTSL; enzyme activity; inhibitor; 10 µM).
N=C(N)c1ccc2cc(OC(=O)c3ccc(N=C(N)N)cc3)ccc2c1 gave an inhibition of 57% (CTSL; enzyme activity; inhibitor; 10 µM).
Cn1cc(-c2cc(F)cc(N3CCn4c(cc5c4CCCC5)C3=O)c2CO)cc(Nc2ccc(N3CCN(C4COC4)CC3)cn2)c1=O gave an inhibition of 3% (MAP4K5; enzyme activity; inhibitor; 0.1 µM).
The inhibition of CC(C)C[C@H](NC(=O)[C@H]1O[C@@H]1C(=O)O)C(=O)NCCCCN=C(N)N is reported as 84% (CTSL; enzyme activity; inhibitor; 50 nM).
With C#Cc1n[nH]c2c(-c3cn([C@@H](C)c4ccccc4)c(=O)[nH]c3=O)cc(F)cc12 the inhibition was 10.2% (Protein kinase C theta type (PRKCQ, Homo sapiens, UniProt Q04759); enzyme activity; inhibitor; 0.1 µM).
NC(=O)Cc1ccccc1 gave an inhibition of 7.3% (XDH; enzyme activity; inhibitor; absorbance; 100 µg/mL).
CCOC(=O)c1ccc(OC(=O)CCCCCNC(=N)N)cc1 has an inhibition of 0% (CTSL; enzyme activity; inhibitor; 10 µM).
The inhibition of COc1cc(Nc2ncc(F)c(Nc3ccc4c(n3)NC(=O)C(C)(C)O4)n2)cc(OC)c1OC is reported as 16% (MAP4K5; binding; competition with immobilised ligand; 10 µM).
For C[C@H](C(=O)N[C@H]1COc2ccccc2[C@@H]1S(C)(=O)=O)c1ccc(F)cc1, the inhibition was 10% (XDH; enzyme activity; inhibitor; 10 µM).
The inhibition of CC(C)N1CCC[C@H]1CNC(=O)c1cn(C2CCCC2)c(=O)c2c1c1ccccc1n2C is reported as -10% (Alpha-1B adrenergic receptor (Adra1b, Rattus norvegicus, UniProt P15823); ligand displacement; radioligand; 10 µM).
For Cn1cc(-c2cccc(N3CCc4c(sc5c4CC(C)(C)C5)C3=O)c2CO)cc(Nc2ccncn2)c1=O, the inhibition was 5% (Platelet-derived growth factor receptor alpha (PDGFRA, Homo sapiens, UniProt P16234); enzyme activity; inhibitor; 1 µM).
C#Cc1n[nH]c2c(-c3cn(C(C)c4ccccn4)c(=O)[nH]c3=O)cc(F)cc12 (stereo not shown) has an inhibition of 3.1% (Tyrosine-protein kinase Blk (BLK, Homo sapiens, UniProt P51451); enzyme activity; inhibitor; 1 µM).
With O=C(Oc1cncc(Cl)c1)c1cc2c(Cl)cc(Cl)cc2[nH]1 the inhibition was 14% (CTSL; enzyme activity; inhibitor; 10 µM).
